Assay results taken from the RNAGym collection of RNA variant scans (doi:10.1038/nmeth.2970).

B1: NELF-E aptamer (parent)
chain: CCCAACGACUGCCGAGCGAGAUUACGCUUGAGCGCCCCACUGAGGAUGCCCACGGGCGAUUGGGGCACGG

Variants of: B1
Assay: HiTS-RAP
Settings: with NELF-E (Drosophila)
Summary of the method: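 Aptamer DNA templates bearing a T7 promoter and a ter site were sequenced on an Illumina GAIIx flowcell. T7 RNA polymerase then transcribed them in situ, and GST-Tus halted transcription over 30 minutes at 37°C. After a 30-minute room-temperature equilibration with NELF-E-mOrange at 0.064 to 1000 nM in HEPES binding buffer, clusters were imaged, using only the first binding curve. Intensities normalised to sequencing intensity were averaged per sequence and fitted with weighted Hill fits to give Kd, retaining only fits whose variance stayed under 1,000,000.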

Variant	Kd
G11U U41G	6.22 nM
U29G C33U	6.03 nM
A4U G16U	6.93 nM
U22G A52U	17.5 nM
A4G A39G	10.6 nM
A4G G44U	7.66 nM
A5G U22G	5.89 nM
U22G C50G	7.97 nM
C38G	5.24 nM
G11U U22G	6.4 nM
G20U U41G	6.33 nM
C6G C57U	6.1 nM
U10G G63A	16.5 nM
C13G C36U	7.49 nM
G14U C36U	8.6 nM
A4U U22G	5.86 nM
C13U A19U	5 nM
A4U G26A	4.14 nM
G26A U41G	4.19 nM
U10G A43C	75.8 nM
G34C	9.79 nM
G7C	6.43 nM
G7U	5.55 nM
U60C	9.28 nM

Variant	Kd
G64A G65U	5.13 nM
U29G C37A	14.8 nM
A4G G54A	14.1 nM
C6U C9U	5.38 nM
G20A U41G	5.24 nM
A5U C12U	6.37 nM
C17G C38U	7.29 nM
U41G	5.16 nM
U10G C35U	16.3 nM
U10G C35G	6.33 nM
A24G A52G	5.14 nM
A8C U22G	7.46 nM
U10G G16C	6.96 nM
C36A	8.24 nM
G11A A39U	24.2 nM
C6G C35U	16.8 nM
A31G G32A	5.29 nM
G65U	6.03 nM
G11A C13G	6.15 nM
G16U G56A	13.2 nM
G7A A24G	6.73 nM
A19G U41C	92.4 nM
A4C A8G	6.82 nM
A24U U29G	6.22 nM

Variant	Kd
C9G U61A	35.2 nM
U23C U29G	4.34 nM
U10A G26A	5.22 nM
C12G C17U	7.01 nM
G14A A43G	9.58 nM
C6G U29A	5.51 nM
U29G G62U	8.12 nM
C6U U41G	5.16 nM
G30A U41G	5.12 nM
G7U A46G	56 nM
U10G U47A	10.8 nM
U10G U47G	6.24 nM
G7U A67U	9.65 nM
G7U A67G	7.45 nM
U22G U23C	4.62 nM
A5G G45A	21.9 nM
U61G	7.54 nM
A5U U10C	4.96 nM
G14U C40G	9.9 nM
A8G G11U	6.74 nM
U22G C51U	7.12 nM
A5U A39U	29.7 nM
A8U C33U	6.3 nM
A8U U47G	5.6 nM

Variant	Kd
A8U U47A	15.7 nM
A4U C25G	5.99 nM
C17G G26A	5.44 nM
A24G C27U	6.16 nM
A4U C17G	5.58 nM
C12U U29G	5.46 nM
A39U A67G	27.3 nM
A39U A67U	55 nM
A4G A59U	113 nM
A8G C13G	5.95 nM
A31G G55A	9.56 nM
G16U G55A	7.53 nM
C12U U23G	5.04 nM
A19G G63A	19.1 nM
A24G G63U	11 nM
A4G U28A	4.59 nM
A4G U28G	6.58 nM
G34A A67U	16.8 nM
G14A U22C	5.13 nM
U41G A43U	26.3 nM
A4G U10C	5.06 nM
A8U A52U	17.4 nM
C6G A46U	56.8 nM
C13U G34A	6.99 nM

Variant	Kd
G14U A19G	6.25 nM
U29G G45A	74.1 nM
A8U U10A	6.91 nM
U29G C38U	8.13 nM
U10G G54A	12 nM
A67G	5.33 nM
G14U U41A	51.7 nM
C13G C33U	5.79 nM
U22G C57U	6.19 nM
G16U A67G	5.58 nM
C6U C17G	6.11 nM
C12U C13G	5.4 nM
U22G U28C	8.17 nM
U22G U28A	5.81 nM
A4G G16U	6.47 nM
A5U A8G	6.23 nM
A24G U29C	4.85 nM
A24G U29G	5.84 nM
U28G	6.24 nM
U28C	8.26 nM
U22C U23G	5 nM
A19G C25U	6.25 nM
G7A U41G	6.05 nM
A5G U61C	64.6 nM

Variant	Kd
A4U U47G	6.26 nM
U23G U47G	6.6 nM
A5G A8G	6.06 nM
A4G C66G	5.69 nM
U10G U60C	8.47 nM
A8G A59G	89.2 nM
A5G G42A	27.1 nM
C13U A31G	5.17 nM
U23G U28A	5.01 nM
U23G U28G	7.22 nM
A5C	6.55 nM
A19G G20U	6.34 nM
C13G U61G	7.74 nM
A46G	26.5 nM
A46U	63.2 nM
A5G A43U	33.6 nM
A5G A43G	25.6 nM
A5G A39U	34.5 nM
U10G C27A	5.02 nM
C6G A67U	6.45 nM
G7U U61A	39.5 nM
C17G G55U	7.51 nM
G7U C57U	6.23 nM
C25G G26U	5.3 nM

Variant	Kd
G58U A59G	5.09 nM
U10G C12U	4.41 nM
G11U C12G	5.8 nM
C9G G20A	6.64 nM
A5U G18A	5.46 nM
G14U A67U	6.23 nM
G14U A67G	6.8 nM
A43G A67U	23.5 nM
A5G U28G	7.79 nM
U10A	4.9 nM
A4G C17U	5.09 nM
C6G C9U	5.58 nM
A5G G11U	6.9 nM
C12G U61A	39.1 nM
U10G C49U	18.7 nM
G7U A31G	7.34 nM
U41G C49U	28 nM
A19G A21G	6.58 nM
U22G G64A	8.7 nM
C9G C50A	23.5 nM
A4G C57U	5.88 nM
A4U C37U	9.84 nM
G16U A39G	8.49 nM
